# core dimer inh: blocks dimerization of HCV core protein | TR-FRET GST/Flag-core106 dimerization, 1536-well | 300,000 tested, 0.33% active | inhibition, % at 5 µM;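 active = inhibition above the mean of all tested compounds plus 3 SD, set per screening campaign, cut at about 45% in these data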
#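 System – GST-tagged and Flag-tagged HCV core protein residues 1-106 · Repeats – one well for each compound · Technique – TR-FRET 671 and 617 nm emission · Doses – one concentration, 5 µM, in 0.5% DMSO · Times – 4 h, 22.5 °C incubation · Also added – Eu donor and XL665 acceptor anti-tag antibodies · Measure – percent inhibition of core106 dimerization signal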
# NadD inh: inhibitors of Staphylococcus aureus NadD; 360,000 tested, 0.78% active; inhibition, % at 20 µM; purified NadD enzyme, colorimetric absorbance read-out; AID 602399; in the data active = inhibition above about 26%
# ABHD5-PLIN5 inh: ABHD5-PLIN5 protein interaction inhibition | Q00G26+Q8WTS1 | Split G. princeps luciferase complementation, luminescence, 4 h | inhibition, % at 4 µM | 360,000 tested, 0.78% active | AID 602281;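 active = inhibition above the mean inhibition across every tested compound plus 3 SD, cut at about 22% in these data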
# rCAG binder: r(CAG) repeat RNA binding | TO-PRO-1 dye displacement fluorescence | inhibition, % at 3 µM | 370,000 tested, 1.3% active;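 active = inhibition above the plate cutoff, the mean of all test compounds on that plate plus 3 SD, cut at about 35% in these data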;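 note: higher means more dye released from RNA so lower well fluorescence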
# A number is an active result; n = inactive; x = no result shown. An excerpt weighted towards active compounds, which were near 2.6% of everything screened.
SMILES,core dimer inh,NadD inh,ABHD5-PLIN5 inh,rCAG binder
Cc1[nH]n(-c2nc(-c3ccc(Cl)cc3)cs2)c(=O)c1N=Nc1ccc(O)cc1,n,37,n,n
O=C(O)CN1C(=O)/C(=C\c2cn(-c3ccccc3)nc2-c2ccccc2)SC1=S,n,31.2,n,x
O=C1C(Cl)=C(N2CCCCC2)C(=O)C(Cl)=C1c1cnc(N2CCCCC2)s1,x,33.3,n,x
CN(CC(=O)Nc1sccc1C#N)C1CCCCC1,51.4,n,n,n
Cc1cc(SCC(=O)N/N=C/c2ccc(O)c(O)c2O)c(C)cc1Br,n,n,n,55
COc1cc(OC)c2c(=O)c3c(C(=O)O)c(O)ccc3oc2c1,x,x,x,n
Cc1ccc(C(=O)/C=C/N(C)C)o1,n,n,n,n
CCOc1ccc2nc3cc(NCc4ccc(OC)cc4)ccc3c(N)c2c1,n,47,n,x
CCCCN(C)C(=O)c1sc(=O)n(Cc2ccc(Cl)c(Cl)c2)c1C,x,n,n,n
O=c1cc(CN2CCCC2)c2ccccc2o1,x,x,x,n
CCn1cc(C(=O)NCc2ccco2)c(=O)c2cc(F)c(N3CCN(C(=O)c4ccco4)CC3)cc21,55.9,n,n,n
CCOC(=O)/C(=C\c1cccnc1)C(=O)c1cc(C(C)=O)c(Nc2ccccc2)s1,n,n,90.2,x
Nc1c(C(=O)Nc2ccc(S(=O)(=O)N3CCCC3)cc2)sc2nc3ccc(OC(F)(F)F)cc3cc12,63.0,n,n,x
CCCCCCCCN1CCS(=O)(=O)N(Cc2ccc(C(F)(F)F)cc2)C(C(=O)OC)C1 (centres undefined),x,x,x,n
O=C1CSC(c2cccs2)N1c1nncs1 (centres undefined),x,x,x,n
Cc1cccc(C(=O)Nc2sc(-c3ccccc3)cc2C(=O)O)c1,n,n,n,94
COc1ccc(C(=O)N/N=C(\C)c2ccc3c(c2)C2C=CCC2C(c2ccccc2)N3)cc1 (centres undefined),67.1,52.1,n,x
NC(=O)c1cc2ccccc2oc1=NCc1ccccc1,n,n,n,n
CCc1nc(SCC(=O)Nc2ccccc2OC)c2c(C)c(C)sc2n1,n,n,n,n
COC(=O)[C@H]1C[C@@]2(N3CCCC3)c3ccccc3N[C@H]2N1S(=O)(=O)c1ccc([N+](=O)[O-])cc1,x,x,x,n
CCc1cc2cc3c(cc2nc1SCC(=O)Nc1cc(C)on1)OCO3,111,n,n,n
COc1cc(/C=C2/C(=O)CNC2=O)ccc1O,n,n,n,n
CCn1cnc2cc(NCc3ccc(OC)cc3)ccc21,n,n,n,n
CC1CCCN(S(=O)(=O)c2ccc(NC(=O)Cn3nnc(-c4ccccc4F)n3)cc2)C1 (centres undefined),n,n,22,n
COc1cc(Br)cc(/C=N/NC(=O)Cc2ccc(C(F)(F)F)cc2[N+](=O)[O-])c1O,n,38.9,n,n
SMILES,core dimer inh,NadD inh,ABHD5-PLIN5 inh,rCAG binder
CCOc1cccc2sc(N(CCN(C)C)C(=O)c3cc4ccccc4cc3OC)nc12,n,n,23.0,n
O=C(O)[C@H](Cc1ccccc1)NC(=O)[C@H]1O[C@@H](n2ccc(=O)[nH]c2=O)[C@H](O)[C@@H]1O,x,x,x,n
CC(C)(C)C(=O)Nc1sc(-c2ccccc2)cc1C(=O)O,n,n,n,n
Nc1cc(=O)n(Cc2ccco2)c(=S)[nH]1,x,n,n,n
COc1ccccc1Nc1nc(-c2cccs2)cs1,n,n,n,34.8
Nc1cc(=O)[nH]c(SCc2cccc3ccccc23)n1,n,n,n,n
Cc1cccc(C(=O)c2c(N)sc3c2CCCC3)c1,49.0,n,n,n
COc1ccc(OC)c(S(=O)(=O)Nc2ccc(C(=O)Nc3cc(C)on3)cc2)c1,x,x,x,n
CC1(C)C(=O)Nc2ccccc2N1C(=O)COc1ccc(S(=O)(=O)N2CCOCC2)cc1Cl,65,n,n,n
COc1ccc(-c2nn(-c3ccccc3)cc2/C=N/NC(=O)c2ccc(Br)o2)cc1,n,n,n,n
